Data reported in ChEMBL document CHEMBL1154167, “Discovery of azetidinyl ketolides for the treatment of susceptible and multidrug resistant community-acquired respiratory tract infections” (J Med Chem, 2009).
Values after ≈ are worked out from the molar mass of the structure shown.

Columns and labels:
[1] = tested on: Streptococcus pneumoniae; assay: Antibacterial activity against multidrug-resistant Streptococcus pneumoniae 1175 harboring mefA gene by NCCLS method; format: functional
[2] = tested on: Streptococcus pyogenes; assay: Antibacterial activity against multidrug-resistant Streptococcus pyogenes 1079 harboring ermB gene by NCCLS method; format: functional
[3] = Metabolic stability in human liver cytosol assessed as compound turnover at 1 uM in presence of aldehyde oxidase inhibitor raloxifene; format: ADME
Outline: (§1)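 Human liver cytosol incubations, used as a readout of aldehyde oxidase metabolism, run with and without the AO inhibitor raloxifene.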

[4] = tested on: Streptococcus pneumoniae; assay: Antibacterial activity against multidrug-susceptible Streptococcus pneumoniae 1016 by NCCLS method; format: functional
[5] = tested on: Haemophilus influenzae; assay: Antibacterial activity against multidrug-susceptible Haemophilus influenzae 1325 by NCCLS method; format: functional
[6] = tested on: Streptococcus pneumoniae; assay: Antibacterial activity against multidrug-resistant Streptococcus pneumoniae 1095 harboring ermB gene by NCCLS method; format: functional
[7] = biological target: Voltage-gated inwardly rectifying potassium channel KCNH2 (Homo sapiens, UniProt Q12809); assay: Inhibition of human ERG by patch-clamp assay
[8] = Metabolic stability in human liver cytosol assessed as compound turnover at 1 uM after 60 mins; format: ADME, tissue-based; settings: 1 h; outline: as §1
[9] = Metabolic stability in human liver microsomes assessed as hepatic extraction ratio at 1 uM; format: ADME, Microsome; settings: read-out: ERH
Outline: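 Human liver microsomes used to screen for metabolic clearance; the readout was the microsomal extraction ratio (ER).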

[10] = tested on: Streptococcus pneumoniae; assay: Antibacterial activity against multidrug-resistant Streptococcus pneumoniae 1095 harboring ermB infected in po dosed mouse respiratory tract model assessed as survival administered 18 hrs postinfection BID for 2 days measured on day 10 postinfection; format: functional; settings: Streptococcus pneumoniae, 1095, po; read-out: PD50
Outline: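 Murine respiratory tract infection model using S. pneumoniae 1095 (erm). Compounds were given orally. The outcome was the 50% protective dose (PD50), reported as (mg/kg)/dose.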

[11] = tested on: Haemophilus influenzae; assay: Antibacterial activity against multidrug-susceptible Haemophilus influenzae 1325 infected in po dosed Mongolian gerbil otitis media model assessed as reduction of bacterial infection administered 18 hrs postinfection TID for 2 days measured on day 4 postinfection; format: functional; settings: Haemophilus influenzae, 1325, po
Outline: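 Gerbil otitis media model infected with H. influenzae 1325; compounds given orally. Efficacy expressed as ED50 in (mg/kg)/dose.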

Chain of Voltage-gated inwardly rectifying potassium channel KCNH2 (Q12809 whole entry): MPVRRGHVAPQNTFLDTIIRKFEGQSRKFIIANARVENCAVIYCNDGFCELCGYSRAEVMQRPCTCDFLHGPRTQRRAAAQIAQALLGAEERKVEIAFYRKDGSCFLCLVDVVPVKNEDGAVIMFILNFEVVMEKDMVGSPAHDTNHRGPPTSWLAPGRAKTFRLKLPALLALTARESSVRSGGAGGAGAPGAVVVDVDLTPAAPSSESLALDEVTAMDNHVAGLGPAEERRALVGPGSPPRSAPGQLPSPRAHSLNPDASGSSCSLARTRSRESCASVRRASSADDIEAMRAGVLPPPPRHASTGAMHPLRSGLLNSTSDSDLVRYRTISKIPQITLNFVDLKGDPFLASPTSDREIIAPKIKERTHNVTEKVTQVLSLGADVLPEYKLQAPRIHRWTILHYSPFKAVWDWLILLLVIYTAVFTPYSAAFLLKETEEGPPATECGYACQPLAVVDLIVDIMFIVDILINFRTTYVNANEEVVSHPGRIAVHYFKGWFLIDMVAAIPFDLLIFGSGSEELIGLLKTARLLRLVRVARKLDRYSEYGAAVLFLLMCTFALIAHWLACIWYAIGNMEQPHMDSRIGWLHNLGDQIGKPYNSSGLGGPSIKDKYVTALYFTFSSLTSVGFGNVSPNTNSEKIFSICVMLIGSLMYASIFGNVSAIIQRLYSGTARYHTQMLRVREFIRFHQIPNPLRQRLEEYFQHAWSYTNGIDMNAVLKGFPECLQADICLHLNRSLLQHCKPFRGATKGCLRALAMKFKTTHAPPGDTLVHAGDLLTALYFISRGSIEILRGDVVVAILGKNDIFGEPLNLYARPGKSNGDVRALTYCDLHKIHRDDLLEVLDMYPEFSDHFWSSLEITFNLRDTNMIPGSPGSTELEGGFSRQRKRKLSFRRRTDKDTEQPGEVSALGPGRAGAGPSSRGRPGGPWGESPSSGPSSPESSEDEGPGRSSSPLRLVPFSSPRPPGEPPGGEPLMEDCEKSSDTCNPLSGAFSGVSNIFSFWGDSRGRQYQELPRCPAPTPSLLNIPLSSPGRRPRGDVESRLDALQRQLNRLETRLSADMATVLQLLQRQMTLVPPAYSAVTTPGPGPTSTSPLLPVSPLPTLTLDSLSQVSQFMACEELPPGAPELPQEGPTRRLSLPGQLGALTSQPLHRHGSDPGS

CC[C@H]1OC(=O)[C@H](C)C(=O)[C@H](C)[C@@H](O[C@@H]2O[C@H](C)C[C@H](N(C)C)[C@H]2O)[C@](C)(O)C[C@@H](C)C(=O)[C@H](C)[C@H]2N(C3CN([C@@H](C)c4ccnc5ncccc45)C3)C(=O)O[C@]12C
MIC [1]: 0.25 µg/mL (≈ 0.309 µM)
MIC [2]: 16 µg/mL (≈ 19.8 µM)
half-life at 1 µM [3]: < 2 h
MIC [4]: ≤ 0.06 µg/mL
MIC [5]: 16 µg/mL (≈ 19.8 µM)
MIC [6]: ≤ 0.06 µg/mL

CC[C@H]1OC(=O)[C@H](C)C(=O)[C@H](C)[C@@H](O[C@@H]2O[C@H](C)C[C@H](N(C)C)[C@H]2O)[C@](C)(O)C[C@@H](C)C(=O)[C@H](C)[C@H]2N(C3CN(Cc4ccnc5ncccc45)C3)C(=O)O[C@]12C
MIC [1]: 0.12 µg/mL (≈ 0.151 µM)
IC50 [7]: 80 µM
MIC [2]: 1 µg/mL (≈ 1.26 µM)
Stability [8]: Unstable
hepatic extraction ratio at 1 µM [9]: 0.6
half-life at 1 µM [3]: < 2 h
MIC [4]: ≤ 0.06 µg/mL
MIC [5]: 4 µg/mL (≈ 5.03 µM)
MIC [6]: ≤ 0.06 µg/mL

CC[C@H]1OC(=O)[C@H](C)C(=O)[C@H](C)[C@@H](O[C@@H]2O[C@H](C)C[C@H](N(C)C)[C@H]2O)[C@](C)(O)C[C@@H](C)C(=O)[C@H](C)[C@H]2N(C3CN(Cc4c(O)cnc5cccnc45)C3)C(=O)O[C@]12C
MIC [1]: ≤ 0.06 µg/mL
IC50 [7]: 67 µM
MIC [2]: 0.5 µg/mL (≈ 0.616 µM)
ED50 [10]: 26.8 mg/kg
Stability [8]: Stable
hepatic extraction ratio at 1 µM [9]: < 0.3
half-life at 1 µM [3]: < 2 h
MIC [4]: ≤ 0.06 µg/mL
ED50 [11]: 53.6 mg/kg
MIC [5]: 4 µg/mL (≈ 4.93 µM)
MIC [6]: ≤ 0.06 µg/mL

CC[C@H]1OC(=O)[C@H](C)C(=O)[C@H](C)[C@@H](O[C@@H]2O[C@H](C)C[C@H](N(C)C)[C@H]2O)[C@](C)(O)C[C@@H](C)C(=O)[C@H](C)[C@H]2N(C3CN(Cc4c(OC)cnc5ncccc45)C3)C(=O)O[C@]12C
MIC [1]: ≤ 0.06 µg/mL
MIC [2]: ≤ 0.06 µg/mL
hepatic extraction ratio at 1 µM [9]: 0.8
half-life at 1 µM [3]: < 2 h
MIC [4]: ≤ 0.06 µg/mL
MIC [5]: 8 µg/mL (≈ 9.69 µM)
MIC [6]: ≤ 0.06 µg/mL

CC[C@H]1OC(=O)[C@H](C)C(=O)[C@H](C)[C@@H](O[C@@H]2O[C@H](C)C[C@H](N(C)C)[C@H]2O)[C@](C)(O)C[C@@H](C)C(=O)[C@H](C)[C@H]2N(C3CN([C@H](C)c4ccnc5ncccc45)C3)C(=O)O[C@]12C
MIC [1]: 0.25 µg/mL (≈ 0.309 µM)
IC50 [7]: 43 µM
MIC [2]: 1 µg/mL (≈ 1.23 µM)
ED50 [10]: 54.5 mg/kg
Stability [8]: Unstable
hepatic extraction ratio at 1 µM [9]: 0.3
half-life at 1 µM [3]: < 2 h
MIC [4]: ≤ 0.06 µg/mL
ED50 [11]: 35.6 mg/kg
MIC [5]: 4 µg/mL (≈ 4.94 µM)
MIC [6]: ≤ 0.06 µg/mL

CC[C@H]1OC(=O)[C@H](C)C(=O)[C@H](C)[C@@H](O[C@@H]2O[C@H](C)C[C@H](N(C)C)[C@H]2O)[C@](C)(O)C[C@@H](C)C(=O)[C@H](C)[C@H]2N(C3CN(Cc4ccnc5cccnc45)C3)C(=O)O[C@]12C
MIC [1]: ≤ 0.06 µg/mL
IC50 [7]: 196 µM
MIC [2]: 1 µg/mL (≈ 1.26 µM)
Stability [8]: Stable
hepatic extraction ratio at 1 µM [9]: 0.7
half-life at 1 µM [3]: < 2 h
MIC [4]: ≤ 0.06 µg/mL
MIC [5]: 8 µg/mL (≈ 10.1 µM)
MIC [6]: ≤ 0.06 µg/mL

CC[C@H]1OC(=O)[C@H](C)C(=O)[C@H](C)[C@@H](O[C@@H]2O[C@H](C)C[C@H](N(C)C)[C@H]2O)[C@](C)(O)C[C@@H](C)C(=O)[C@H](C)[C@H]2N(C3CN(Cc4c(O)cnc5ncccc45)C3)C(=O)O[C@]12C
MIC [1]: ≤ 0.06 µg/mL
IC50 [7]: 140 µM
MIC [2]: 0.25 µg/mL (≈ 0.308 µM)
Stability [8]: Unstable
hepatic extraction ratio at 1 µM [9]: < 0.3
half-life at 1 µM [3]: < 2 h
MIC [4]: ≤ 0.06 µg/mL
MIC [5]: 4 µg/mL (≈ 4.93 µM)
MIC [6]: ≤ 0.06 µg/mL

CC[C@H]1OC(=O)[C@H](C)[C@@H](O[C@H]2C[C@@](C)(OC)[C@@H](O)[C@H](C)O2)[C@H](C)[C@@H](O[C@@H]2O[C@H](C)C[C@H](N(C)C)[C@H]2O)[C@](C)(OC)C[C@@H](C)C(=O)[C@H](C)[C@@H](O)[C@]1(C)O [CLARITHROMYCIN]
MIC [1]: 16 µg/mL (≈ 21.4 µM)
MIC [2]: > 64 µg/mL
ED50 [10]: > 100 mg/kg
half-life at 1 µM [3]: < 2 h
MIC [4]: ≤ 0.06 µg/mL
ED50 [11]: > 100 mg/kg
MIC [5]: 16 µg/mL (≈ 21.4 µM)
MIC [6]: > 64 µg/mL

CC[C@H]1OC(=O)[C@H](C)C(=O)[C@H](C)[C@@H](O[C@@H]2O[C@H](C)C[C@H](N(C)C)[C@H]2O)[C@](C)(O)C[C@@H](C)C(=O)[C@H](C)[C@H]2N(C3CN(Cc4cccc5nc[nH]c45)C3)C(=O)O[C@]12C
MIC [1]: 0.5 µg/mL (≈ 0.638 µM)
MIC [2]: 8 µg/mL (≈ 10.2 µM)
half-life at 1 µM [3]: < 2 h
MIC [4]: ≤ 0.06 µg/mL
MIC [5]: 8 µg/mL (≈ 10.2 µM)
MIC [6]: 0.125 µg/mL (≈ 0.159 µM)

CC[C@H]1OC(=O)[C@H](C)C(=O)[C@H](C)[C@@H](O[C@@H]2O[C@H](C)C[C@H](N(C)C)[C@H]2O)[C@](C)(OC)C[C@@H](C)C(=O)[C@H](C)[C@H]2N(CCCCn3cnc(-c4cccnc4)c3)C(=O)O[C@]12C [TELITHROMYCIN]
MIC [1]: ≤ 0.06 µg/mL
IC50 [7]: 40 µM
MIC [2]: 32 µg/mL (≈ 39.4 µM)
ED50 [10]: 31.2 mg/kg
Stability [8]: Stable
hepatic extraction ratio at 1 µM [9]: 0.7
half-life at 1 µM [3]: < 2 h
MIC [4]: ≤ 0.06 µg/mL
ED50 [11]: 37.5 mg/kg
MIC [5]: 4 µg/mL (≈ 4.93 µM)
MIC [6]: ≤ 0.06 µg/mL
